# Results from ChEMBL document CHEMBL2331242, “Amberlite IR-120H catalyzed MCR: design, synthesis and crystal structure analysis of 1,8-dioxodecahydroacridines as potential inhibitors of sirtuins” (Bioorg Med Chem Lett, 2013).
# Biological target: NAD-dependent histone deacetylase SIR2 (Saccharomyces cerevisiae S288c) (UniProt P06700)
# Experiment: Inhibition of yeast TEL::-URA3 Sir2 assessed as growth inhibition of yeast at 50 uM after 24 to 48 hrs
# Summary of the method: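 Yeast cell-based reporter silencing screen for Sir2, the yeast homologue of SIRT1. Strain TEL::URA3 (MATα ura3-52 lys2-801 ade2-101 trpΔ63 his3Δ200 leu2-Δ1 TEL adh4::URA3) carries URA3 inserted at a telomeric locus, where Sir2 silences it. Inhibition was scored as inhibition of growth of this strain in the presence of 5-fluoroorotic acid. Compounds were tested at 50 µM, with splitomicin as the reference inhibitor.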
# NAD-dependent histone deacetylase SIR2 (Saccharomyces cerevisiae S288c), sequence (P06700 whole entry): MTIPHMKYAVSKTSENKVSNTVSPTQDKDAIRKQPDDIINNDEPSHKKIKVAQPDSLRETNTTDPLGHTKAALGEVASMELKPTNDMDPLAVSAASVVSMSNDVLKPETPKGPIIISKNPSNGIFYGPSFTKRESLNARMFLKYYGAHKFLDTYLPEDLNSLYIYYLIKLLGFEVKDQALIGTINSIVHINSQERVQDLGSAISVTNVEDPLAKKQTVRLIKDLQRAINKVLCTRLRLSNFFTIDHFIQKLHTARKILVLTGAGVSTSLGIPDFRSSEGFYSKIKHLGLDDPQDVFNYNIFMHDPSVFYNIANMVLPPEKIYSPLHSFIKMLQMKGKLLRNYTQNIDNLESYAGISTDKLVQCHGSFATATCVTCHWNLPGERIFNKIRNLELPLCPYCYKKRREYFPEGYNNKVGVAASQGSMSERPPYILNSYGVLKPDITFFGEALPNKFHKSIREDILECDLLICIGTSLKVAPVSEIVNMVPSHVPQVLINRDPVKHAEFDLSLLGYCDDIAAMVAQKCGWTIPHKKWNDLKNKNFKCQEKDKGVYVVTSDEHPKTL
row,SMILES,inhibition [%]
1,CC1(C)CC(=O)C2=C(C1)N(c1ccccc1)C1=C(C(=O)CC(C)(C)C1)C2c1ccccc1O,15.6
2,CC1(C)CC(=O)C2=C(C1)N(c1ccc(F)cc1)C1=C(C(=O)CC(C)(C)C1)C2c1cccc(F)c1,28.4
3,CC1(C)CC(=O)C2=C(C1)N(c1ccc(I)cc1)C1=C(C(=O)CC(C)(C)C1)C2c1cccs1,13
4,CC1(C)CC(=O)C2=C(C1)N(c1ccc(Br)cc1)C1=C(C(=O)CC(C)(C)C1)C2c1ccc2ccccc2c1,10.6
5,CC1(C)CC(=O)C2=C(C1)N(c1ccc(I)cc1)C1=C(C(=O)CC(C)(C)C1)C2c1cccc([N+](=O)[O-])c1,35.2
6,CCOC(=O)c1c(N2C3=C(C(=O)CC(C)(C)C3)C(c3cccs3)C3=C2CC(C)(C)CC3=O)sc2c1CCCC2,16.2
7,CC1(C)CC(=O)C2=C(C1)N(c1ccccc1I)C1=C(C(=O)CC(C)(C)C1)C2c1cccc(O)c1,23.7
8,CC1(C)CC(=O)C2=C(C1)N(c1ccc(Cl)cc1)C1=C(C(=O)CC(C)(C)C1)C2c1cccc([N+](=O)[O-])c1,29.2

# Now from value to molecule:
row,inhibition [%],SMILES
1,33.5,CC1(C)CC(=O)C2=C(C1)N(c1ccc(F)cc1)C1=C(C(=O)CC(C)(C)C1)C2c1cccc(O)c1
2,12.8,CC(=O)c1ccc(N2C3=C(C(=O)CC(C)(C)C3)C(c3cccc(O)c3)C3=C2CC(C)(C)CC3=O)cc1
3,41.1,CC1(C)CC(=O)C2=C(C1)N(c1ccc(I)cc1)C1=C(C(=O)CC(C)(C)C1)C2c1cccc(O)c1
4,30.2,Cc1ccc(N2C3=C(C(=O)CC(C)(C)C3)C(c3cccc(O)c3)C3=C2CC(C)(C)CC3=O)cc1
5,32.5,CC1(C)CC(=O)C2=C(C1)N(c1ccc(Br)cc1)C1=C(C(=O)CC(C)(C)C1)C2c1cccc(O)c1
6,28.5,CC1(C)CC(=O)C2=C(C1)N(c1ccc(C(F)(F)F)cc1)C1=C(C(=O)CC(C)(C)C1)C2c1cccc(O)c1
7,17.9,CC1(C)CC(=O)C2=C(C1)N(c1ccc(C#N)cc1)C1=C(C(=O)CC(C)(C)C1)C2c1cccc(O)c1
